Source: PubChem (Broad Institute)
ARNT TACC3 PPI – ARNT/TACC3 interaction disruption | hit rate 0.66% among 390,000 | inhibition, % at 9.99 µM | AlphaScreen His-ARNT PAS-B/GST-TACC3 binding, luminescence; TACC3 fragment carries E629A point mutation | Q9Y6A5;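 active = mean inhibition of replicates at least 50% and at least half of replicates each reaching 50%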;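 note: 0% = complete ARNT plus TACC3 wells and 100% = ARNT alone without TACC3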
FGF22 binding – binders of recombinant human FGF22 by thermal shift | SYPRO orange fluorescence; percent of sucrose octasulfate shift, DMSO zero | AID 651658 | Q9HCT0 | activity (Tm shift, normalised), % at 9.99 µM | hit rate 1.5% among 340,000;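 active = mean Tm shift, scaled 0 neutral to 100 positive control, at about 1.3% or above, every replicate too, limit read from the data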
Target sequence (Q9HCT0 whole entry, looked up): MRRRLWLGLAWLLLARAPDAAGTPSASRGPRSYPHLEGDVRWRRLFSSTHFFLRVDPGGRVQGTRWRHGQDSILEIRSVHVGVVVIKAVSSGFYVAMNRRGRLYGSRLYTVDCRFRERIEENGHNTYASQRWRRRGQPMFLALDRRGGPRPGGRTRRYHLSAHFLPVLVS
SIRT5 block – inhibitors of human sirtuin-5 desuccinylase; Q9NXA8; hit rate 1.1% among 330,000; inhibition, % at 15 µM; Purified SirT5, succinyl-peptide AMC, trypsin-coupled fluorescence; in the data active = inhibition above about 15%
Target sequence (Q9NXA8 whole entry, looked up): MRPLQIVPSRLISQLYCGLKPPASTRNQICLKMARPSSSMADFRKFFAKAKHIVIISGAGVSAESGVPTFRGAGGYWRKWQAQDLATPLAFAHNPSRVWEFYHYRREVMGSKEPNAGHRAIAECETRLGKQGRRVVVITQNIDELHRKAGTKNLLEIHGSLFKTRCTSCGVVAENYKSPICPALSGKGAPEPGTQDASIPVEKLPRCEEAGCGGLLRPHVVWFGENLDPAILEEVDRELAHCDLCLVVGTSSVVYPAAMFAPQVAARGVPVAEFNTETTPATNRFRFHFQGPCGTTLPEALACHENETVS
Xi reactivation – activators of X-chromosome reactivation in mouse fibroblasts. activation, % at 7.58 µM. XiGFP mouse fibroblasts, % GFP-positive cells imaging, 3 d; cells co-treated with 5-aza-dC sensitizer; scaled so ellipticine positive control = 100%. hit rate 0.055% among 360,000;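 active = mean normalized replicate activation at least 10% and every replicate at or above 10%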;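 note: 0% = median of on-plate neutral control wells and 100% = ellipticine 6 µM median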
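Schedule: 3 d treatment, 15 min room-temperature fixation; system: 68-5-11 XiGFP fibroblast line; buffer or medium: DMEM plus 5-aza-dC sensitizer; control set: ellipticine 6 µM positive control; compound: one concentration, pinned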
DENV2 CPE – protects cells from dengue virus 2 cytopathic effect | DENV2-infected cells, cytopathic effect rescue, plate reader | CPE inhibition, % at 9.99 µM | hit rate 1.7% among 350,000 | AID 651640; in the data active = CPE inhibition above about 20%, passing the limit was not always enough; tested in BHK-21 cells;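 note: 0% = median of neutral control wells and 100% = median of positive control wells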
FN deposition inh – fibronectin deposition inhibition; AH1F fibroblasts, Alexa488-fibronectin deposition fluorescence, overnight; inhibition, % at 12.6 µM; hit rate 0.086% among 350,000;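 active = mean inhibition across replicates of 30% or more, regardless of how many single replicates reach that level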;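 note: positive control wells lacked labelled fibronectin entirely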
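test system = AH1F fibroblasts assembling fluorescent fibronectin matrix | quantity = 10000 AH1F cells per well | buffer or medium = DMEM plus 2% serum, read in PBS | doses = single dose, pinned | incubation = 1 h cell attachment, overnight exposure to compound and label | detection = fluorescence at 485 nm excitation, 525 nm emission | read-out basis = inhibition from reduced deposited-fibronectin fluorescence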
* = called active by the depositor. Only some compounds are listed: those with a hit (about 3.8% of all), similar ones and a draw of the others.

Results for Cc1ccc(S(=O)(=O)Nc2ccc3c(c2)C(=O)N([C@H](C)CO)C[C@H](C)[C@H](CN(C)S(C)(=O)=O)OCCCC[C@H](C)O3)cc1 ?
ARNT TACC3 PPI: -5; FGF22 binding: 0; SIRT5 block: -1; Xi reactivation: 0; DENV2 CPE: 18; FN deposition inh: -5

How did CN1CCN(C(=O)C[C@@H]2CC[C@@H]3[C@H](COc4ccc(NC(=O)C5CCCC5)cc4C(=O)N3C)O2)CC1 do in these assays?
FGF22 binding: 0; SIRT5 block: -1; Xi reactivation: 0; DENV2 CPE: -3; FN deposition inh: -4

Results for C[C@H](CO)N1C[C@H](C)[C@H](CN(C)C(=O)CCN(C)C)OCc2ccccc2-c2ccccc2C1=O ?
ARNT TACC3 PPI: 3; FGF22 binding: 1; SIRT5 block: -4; Xi reactivation: 0; DENV2 CPE: 0; FN deposition inh: 2

Results for COc1ccc(N2CCN(Cc3nc4c(c(=O)[nH]c(=O)n4C)n3Cc3cccc(Cl)c3)CC2)cc1 ?
ARNT TACC3 PPI: -3; FGF22 binding: -1; SIRT5 block: 0; Xi reactivation: 0; DENV2 CPE: 98*; FN deposition inh: 3

What do the screens show for `O=C(Nc1cccc(F)c1)N1CC(=O)N2[C@H](CO)[C@@H](c3ccc(C#CC4CC4)cc3)[C@H]2C1`?
SIRT5 block: -1; Xi reactivation: 0; DENV2 CPE: -4

What do the screens show for `N#C[C@H]1[C@@H](c2ccccc2-c2ccccc2)[C@@H](CO)N1c1ncc(-c2ccccc2)s1`?
FGF22 binding: 0; SIRT5 block: 24*; Xi reactivation: 0; DENV2 CPE: 4; FN deposition inh: -4

How did Cc1ccc2nc(C)cc(C(=O)OCC(=O)Nc3c(C)n(C)n(-c4ccccc4)c3=O)c2c1 do in these assays?
ARNT TACC3 PPI: -2; FGF22 binding: 43*; SIRT5 block: 2; Xi reactivation: 0; DENV2 CPE: 0

How did C[C@H]1CN([C@@H](C)CO)C(=O)Cc2cc(NC(=O)Nc3ccccc3)ccc2O[C@@H]1CN(C)Cc1ccc(C(=O)O)cc1 do in these assays?
ARNT TACC3 PPI: -7; FGF22 binding: 0; SIRT5 block: -2; Xi reactivation: 0; DENV2 CPE: 2

Results for OC[C@H]1CC[C@@H]2O[C@H](CCc3ccc(-c4ccccc4)cc3)[C@@H](n3cc(C4CC4)nn3)C[C@@H]2O1 ?
FGF22 binding: 0; SIRT5 block: 7; DENV2 CPE: 53*

What do the screens show for `CCn1ncc(-c2cc(C(=O)O)no2)c1C`?
ARNT TACC3 PPI: -5; FGF22 binding: 43*; SIRT5 block: 1; Xi reactivation: 0; DENV2 CPE: 0; FN deposition inh: -6

How did Cc1noc(C)c1S(=O)(=O)N(C)C[C@@H]1Oc2ccc(NC(=O)CCCN(C)C)cc2C(=O)N([C@@H](C)CO)C[C@@H]1C do in these assays?
ARNT TACC3 PPI: 3; FGF22 binding: 0; SIRT5 block: -5; Xi reactivation: 0; DENV2 CPE: 0

What do the screens show for `Cc1c(Cl)c(C(=O)N2CCCC2)nn1C`?
ARNT TACC3 PPI: -4; FGF22 binding: 0; SIRT5 block: -4; Xi reactivation: 0; DENV2 CPE: 121*; FN deposition inh: 2

Results for CCOC(=O)C1=C(C)N(C[C@@H]2CC[C@@H](Cc3ccc4cc(OC)ccc4c3)O2)C(=O)NC1c1ccccc1 (some centres not stated) ?
ARNT TACC3 PPI: 7; FGF22 binding: 0; SIRT5 block: 0; Xi reactivation: 0; DENV2 CPE: 49*

Results for COc1ccc(NC(=O)CSc2nnc(C)c(=O)n2N)cc1 ?
ARNT TACC3 PPI: -1; FGF22 binding: 0; SIRT5 block: -2; Xi reactivation: 0; DENV2 CPE: -7; FN deposition inh: 2

Results for COC(=O)c1ccc2nc(-c3ccccc3)c(Cc3ccc(C)cc3)n2c1 ?
FGF22 binding: -1; SIRT5 block: -6; Xi reactivation: 0; DENV2 CPE: 4; FN deposition inh: -8

Results for CCCCCOC(=O)C1=C(C)NC(=O)NC1c1ccc2c(c1)OCO2 (configuration not stated) ?
ARNT TACC3 PPI: 1; FGF22 binding: 0; Xi reactivation: 0; DENV2 CPE: -3; FN deposition inh: 5

Results for COc1ccc(-c2ccc([C@@H]3[C@H]4CN(CC5CCOCC5)CCCCN4[C@H]3CO)cc2)cc1 ?
ARNT TACC3 PPI: 9; FGF22 binding: -1; SIRT5 block: -1; Xi reactivation: 0; DENV2 CPE: 63*

Results for O=C1Cc2cc(S(=O)(=O)N3CCNCC3)ccc2N1 ?
ARNT TACC3 PPI: 7; FGF22 binding: 0; Xi reactivation: 0; DENV2 CPE: 34*

Results for O=S(=O)(c1ccc(Br)cc1)c1nc(-c2ccco2)oc1NCC1CCCO1 (configuration not stated) ?
ARNT TACC3 PPI: -6; FGF22 binding: 43*; SIRT5 block: -2; Xi reactivation: 0; DENV2 CPE: -3; FN deposition inh: -8

Results for COc1ccccc1-c1cnc2c(c1)C(=O)N([C@H](C)CO)C[C@H](C)[C@H](CN(C)C)O2 ?
ARNT TACC3 PPI: -2; FGF22 binding: -1; SIRT5 block: 6; Xi reactivation: 0; DENV2 CPE: 1; FN deposition inh: 0

Results for CCCC#Cc1cnc2c(c1)C(=O)N([C@H](C)CO)C[C@H](C)[C@H](CN(C)S(=O)(=O)c1cccc(OC)c1)O2 ?
ARNT TACC3 PPI: -5; FGF22 binding: 0; SIRT5 block: 0; Xi reactivation: 0; DENV2 CPE: 0

How did CCOc1cccc(C(=O)Nc2cccc(NC(=O)c3ccco3)c2)c1 do in these assays?
ARNT TACC3 PPI: -4; FGF22 binding: 1.5*; SIRT5 block: 6; Xi reactivation: 0; DENV2 CPE: 0; FN deposition inh: 0

What do the screens show for `Cc1cc(C(=O)CN2C(=O)C(=O)N(Cc3ccccc3)C2=O)c(C)n1Cc1ccccc1`?
ARNT TACC3 PPI: -12; FGF22 binding: 0; SIRT5 block: -3; Xi reactivation: -1; DENV2 CPE: 1; FN deposition inh: -2

How did Cc1cccc(OCC(=O)N2CCN(S(C)(=O)=O)CC2)c1 do in these assays?
ARNT TACC3 PPI: -7; FGF22 binding: 43*; SIRT5 block: -1; Xi reactivation: 0; DENV2 CPE: 17; FN deposition inh: 11

What do the screens show for `CN(C)C(=O)CN1c2cccc3cccc(c23)S1(=O)=O`?
ARNT TACC3 PPI: -7; FGF22 binding: 0; SIRT5 block: -2; Xi reactivation: 0; DENV2 CPE: -3; FN deposition inh: 0

Results for COc1ccc(S(=O)(=O)N(C)C[C@H]2OCCCC[C@H](C)Oc3ccc(NS(=O)(=O)c4ccc(C)cc4)cc3C(=O)N([C@H](C)CO)C[C@H]2C)cc1 ?
ARNT TACC3 PPI: -1; FGF22 binding: 0; SIRT5 block: 29*; Xi reactivation: 0; DENV2 CPE: -6
